System: MS2 coat protein
Experiment: apparent Kd, MS2 coat protein; higher = weaker binding; RNA-MaP array; FMN 200 µM where present
Summary of the method: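 On Illumina sequencing-chip clusters, designs were transcribed by stalled E. coli RNA polymerase and titrated with SNAP-549-labelled MS2 coat protein (0.7 or 1.5 nM, doubling to 3 µM), without and then with constant ligand, in 100 mM Tris-HCl pH 7.5, 80 mM KCl, 4 mM MgCl2, BSA, DTT, yeast tRNA and Tween-20. Apparent Kd is the median of filtered per-cluster curve fits to green signal normalised to red-channel RNA signal and control-cluster median Fmax.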

[1] = designed as: ON switch for flavin mononucleotide, no ligand
[2] = ligand present: flavin mononucleotide, designed as: ON switch for flavin mononucleotide
[3] = designed as: OFF switch for flavin mononucleotide, no ligand
[4] = ligand present: flavin mononucleotide, designed as: OFF switch for flavin mononucleotide

Sequence	apparent Kd [1]	apparent Kd [2]	apparent Kd [3]	apparent Kd [4]
GGGUACAUCGGAGGAUAUCAUGUAAAUACAUGAGGAUCACCCAUGUCGUUGGAGACAUCGGAGAUUGAGAAGGCCGAUGUACCG	199 nM	339 nM		
GGGUGUGAAGGAUAUACAUGAGGAUCACCCAUGUGAGAGGAGAAUGUUGAGGAGGUUGGUAGAAGGUCAGGAGG			93.8 nM	67.6 nM
AAAAUGUGAGGAUAUCACGGAACUCCGCGUGACGGAGCUCCUGAGAAGGCACAUGAGGAUCACCCAUGUCCUGU			52.8 nM	276 nM
UGUUGUAUUACAGGAUAUCUAGUAUUUUUAAUUAGAGAAGGGUAUUCACAUGAGGAUCACCCAUGUAUAUACGAGGAAGUUGUG	43.3 nM	43.1 nM		
GUUGCGUUUGUGAGGAUAUGCUGGUCCUUGGUUCGGCAGAAGGCACAUGAGGAUCACCCAUGUGGUGUUGUUCC			126 nM	94.7 nM
AUGCUUUAUGUAGGAUAUGCAUACGGUACGUAUGCAGAAGGACAUGAGGAUCACCCAUGUAUAUUAUUAUUACAUAUCAUACAU			26.6 nM	377 nM
UUUGGGUGGCUGGAGGAUAUCCUUGUUGUUACAUGAGGAUCACCCAUGUGCCGCGCGGUUCGCGAGGAGAAGGCUGGCGGCCGUU	331 nM	61.3 nM		
CAGAAGUCAGGAUAUGCUGCUCGUCACUUGCGUGAUGAGUAGCAGAAGGGACAUGAGGAUCACCCAUGUAAAGU			55.6 nM	121 nM
UCGACCAGCGCCAGUCGAACAUGAGGAUCACCCAUGUACUCCAGAAGGCCGCCCAAGUACGGAGUGGAGGAUAUGGAAGUUCUC	47.3 nM	26.3 nM		
CAGCGAAAGCUGAAUGUCGGAGCAGAGGAUAUUACAUGAGGAUCACCCAUGUAUGAACCAAAAUGUAAGAAGGCUGCUCCGACA			844 nM	20.4 nM
AUAAUGUAAGGAUAUCAGUCGACUAGCUUCGGCUAGUCGACUGAGAAGGUACAUGAGGAUCACCCAUGUGUUUC			37.7 nM	209 nM
AAGAAACAUGAGGAUCACCCAUGUCGAGAGAGACGAGGAUAUCUGAAUCGAUUAGAUUACGGAGAAGGCGUGAAAA	29.4 nM	23.4 nM		
GCCUCACAUGAGGAUCACCCAUGUCAGGAUAUGCCGAUCUUAUGGUCUGGUACGACGAGCAGAAGGGACAUGCA			19.5 nM	57.9 nM
GGUUGUGUGUAAGGAUAUGCAUCACUGAGAAAUUUAGUGAGGAAGAUCACAUGAGGAUCACCCAUGUAGAAGGUACACACGUGG			10.7 nM	50.1 nM
AGUGCUAUGUAGAAGGCAGAUCUGAUUCAGAUCUGAGGAUAUACAUGAGGAUCACCCAUGUUAUGCACCAGCACGAGAGUGCAA			8.2 nM	17.5 nM
UUUUUAUUUGUAGGAUAUGGAGACAUGAGGAUCACCCAUGUAUGAUAAGCUAAAUUAUGCUGUGGCCAGAAGGAUAUUAUUUUU	43.9 nM	49.7 nM		
UUAUCUUGUCAAGGAUAUGUUGUAUUGAUCUGAAAACAUGAGGAUCACCCAUGUAUACGGUGGGAACAGAAGGUGAAUGUAGAA				721 nM
UUUAAGGAAGGAUAUACAAUAUAAAUAAUAUCCUCAUUAUUACAUGAGGAUCACCCAUGUAGAAGGUCCAAUUU			118 nM	368 nM
AACAUGGUGCAGGAUAUCCAACAUAUCGCGAGAGGAGAAGGGUACACAUGAGGAUCACCCAUGUGUGGUCUGUU			29.3 nM	223 nM
UUUCUCGUUGUGAGGAUAUCGUUUUUGUCUCGGAUCGAGAAGGCACAUGAGGAUCACCCAUGUUUGUUGUGGUU			85.1 nM	103 nM
AAGAAGUCAGGAUAUCGUUAAUUUAGUUGUUUGUAUUAGUUCGAGAAGGGACAUGAGGAUCACCCAUGUAAGAA			35.2 nM	42.7 nM
GUGCCUUGGGAGAAGGCCCAAUGCAAAGCAUAGGGAGGAUAUUCAUAUAAUAAAUAAACAUGAGGAUCACCCAUGUGGCACAAA	479 nM	33.3 nM		
UGAUAGGACAGAGGAUAUGCCGAUAGGAUCUACUAUCGAAGAAUCCUCACAUGAGGAUCACCCAUGUAGAAGGCUGUCCUAUCC			8.68 nM	39.5 nM
AAUUAGGUCACAGGAUAUACAUCAUCCAUAGAUGUAGAAGGGUGUCAAAAUAAUAUCUGACAUGAGGAUCACCCAUGUUUCCAC	19.5 nM	8.97 nM		
AAAUUCUGAGGAUAUCGAUGUUUGUACAUGAGGAUCACCCAUGUCCUUUUUAUUUUUUCUCGAGAAGGCAGUGUAU			38.1 nM	35.3 nM
AGCAGACGAGGAUAUAGAUUUGUUAACAUGAGGAUCACCCAUGUGAUCGAUUUUUCAUAUUUAGAAGGUGUCUGCU			83.3 nM	392 nM
AUGAAGUCAGGAUAUGCCACGUAAAGCCAUGGCUUUGGAGUGUAGAAGGGACAUGAGGAUCACCCAUGUUGUCC			30.9 nM	32.2 nM
ACGUUUUAUGCAGGAUAUUGACAUAUAUUUAAACAAGAAGGGCAUUACAUGAGGAUCACCCAUGUUAUAAUGGUAUUUAAGUUC			14.7 nM	15.6 nM

Sequence	apparent Kd [1]	apparent Kd [2]	apparent Kd [3]	apparent Kd [4]
UACAUCAAUGAAGGAUAUCUAUAUCCAACAUGAGGAUCACCCAUGUUGAGGAUCACCCAUGUAAAGGAGAAGGUUAAUAUAACU	37.7 nM	29.7 nM		
AUCAGCUCGUCAGGAUAUACAUCACUGCUUCGGCAGUGUGGUAAGAUCACAUGAGGAUCACCCAUGUAGAAGGGACGAGCUGAU			13.9 nM	217 nM
GGGUACAUCGGAGGAUAUCAUGUAAAUACAUGAGGAUCACCCAUGUCGAUGGAGACAUCGGAGAUUGAGAAGGCCGAUUUACCG	184 nM	8.4 nM		
UCUGAGGUCACAGGAUAUCAUACGUCGGCACGUUGAGAAGGGUGACCGAGCUACAUGAGGAUCACCCAUGUGCUGUCGUAACAA	85.4 nM	164 nM		
AAUCUGUAGCAGAAGGUCAUUUUUAUAAAUAAGCUGGUGACAUGAGGAUCACCCAUGUAAAGGUUGAAGGAUAUGCAUUCUAUU			90.5 nM	343 nM
ACAUGAGGAUGAGGAUAUUCAUACAUGAGGAUAGAAGAAGGCAUACAUGAGGAUCACCCAUGUAUACACAUGAGGAUCGCCCAU			37.1 nM	47.3 nM
UUUAAUAAGUAGAAGGACGGAGAGUAUGAAGUCGUAGGAUAUACAUAAGACAUGAGGAUCACCCAUGUGUGUAUUUUGGGUAUG			12.8 nM	13.4 nM
AGACAGUCAGGAUAUACAUGAGGAUCACCCAUGUUGAGAUGUGAAAGGGCAGGAAUAGGUAGAAGGGACGAGAG			34.6 nM	33.7 nM
AAUAGUAAGUAGAAGGUAGUAAGUAUGUUAAUCUUGUUAACAUGAGGAUCACCCAUGUAGACUACUAAGGAUAUACAUCGAUAG			14.3 nM	13.7 nM
GAAUAGGCAGGAUAUACAUGAGGAUCACCCAUGUGCUUGCGCUAGGCACGUGAACAACGUAGAAGGGCCUAGAC			14 nM	22.8 nM
GAGGAUAGAGGAUAUGCAUAGAUACGGAUUCGUGUAGUACUACAUGAGGAUCACCCAUGUAGAAGGCUGUCCAG			12.7 nM	22 nM
UGAUAGGACAGAGGAUAUACGGAUAGGAUCUACUAUCUUCCUUAAAUAACAUGAGGAUCACCCAUGUAGAAGGCUGUCCUAUCU			18.2 nM	65.2 nM
AGGAUGCGUGCAGGAUAUCGAGUCGGGAUGGCUCGCGUGGUGUGCCACAUGAGGAUCACCCAUGUCGAGAAGGGCAGGCGGCGC			535 nM	256 nM
UGAUUUCAUGUAGGAUAUGCAUGGCGAAGCUACGCAGAAGGACAUGAGGAUCACCCAUGUUUUAGCGUCUGAGUAUAGAUUCUA			140 nM	158 nM
AGCCCUAAUGUCAGGAUAUGCAUCCUUAAUGGACGGCAGAAGGGACAUGAGGAUCACCCAUGUAAAUAGAAAUU			34.8 nM	146 nM
CGCUAUGACAUAGGAUAUUGGUACAUGAGGAUCACCCAUGUCAACUUUUUAGCAUAAUUUGUUGACAAGAAGGAUGUGGUAGCG	54.1 nM	12.6 nM		
AUCAGCUCGUCAGGAUAUACGUCACUGCCUCAGCAGUGUGGUAAGAUCACAUGAGGAUCACCCAUGUAGAAGGGACGAGCUGAU			15.5 nM	299 nM
UGUCGGAGCAGAGGAUAUUACAUGAGGAUCACCCAUGUAUGAACCAAUAACUGGAAACAGCAAUGUAAGAAGGCUGCUCCGACA			7.6 nM	42.5 nM
UGUGGGAGUCAGAAGGAGUAUUCUACAUGAGGAUCACCCAUGUCUGGUGCUAGGAUAUGGGUCUGGGCGGACUAAGGUCUCGUA	444 nM	243 nM		
GUAGCAUAAUCAGGAUAUUCAGCGAAUAGAUAGACAUGAGGAUCACCCAUGUGGCGAAAGCCUCGGGAGAAGGGAUAAUGCUAC	168 nM	54 nM		
AUAAAACAUGAGGAUCACCCAUGUAGAAAUAUGGGAGGAUAUACAAAGACGAAAGUCAAAGUAGAAGGCCUAAAAG	127 nM	33.5 nM		
GGAUAGGACAGAGGAUAUACAGAUAGGAUCUACUAUCAAACAAUCCUGACAUGAGGAUCACCCAUGUAGAAGGCUGUCCUAUCG			24.6 nM	85.1 nM
AGGUUGUGAGGAUAUUAGUUAUAUGAAUGGAGGAGUAUGGCUGAGAAGGCACAUGAGGAUCACCCAUGUAGAUC			120 nM	420 nM
UGUCGGAGCAGAGGAUAUUACAUGAGGAUCACCCAUGUAUGAACCAAAAGCUGGAAACAGCAAUGUAAGAAGGCUGCUCCGACA			11.8 nM	123 nM
ACCAUUUACUAGUUUUCUAUACAUGAGGAUCACCCAUGUUUUUAGGAUAUCAGCGUGAAACACGCUGAGAAGGAAGAACAUUCG			22.6 nM	31.2 nM
UCGGCGCGAGGAUAUACGUUUGCUUUUUUGUGUCGUUGCGUACAUGAGGAUCACCCAUGUAGAAGGCGCGCCGC			17.5 nM	83.6 nM
GUAGAGUAAGGAUAUGGUGAAUAGGAUAGAAUGGUUAGAAACCAGAAGGUACAUGAGGAUCACCCAUGUAAUGU			21 nM	21.1 nM

From the EternaBench riboswitch data
